Data from ChEMBL document CHEMBL1121966, “(2R*,3S*)-1-[125I]Iodo-2,3-bis(4-hydroxyphenyl)pentane ([125I]iodonorhexestrol) and (2R*,3S*)-1-[77Br]Bromo-2,3-bis(4-hydroxyphenyl)pentane ([77Br]bromonorhexestrol), two gamma-emitting estrogens that show receptor-mediated uptake by target tissues in vivo” (1982).

Experiments:
Type in all cases: functional
[1] = Spleen/blood distribution ratio was determined immature female rats at 1 hr
Method in brief: (§1)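 Immature (25 day) female Sprague-Dawley rats (ca. 50 g) were dosed iv (jugular or tail vein) in ethanol plus 0.9% NaCl/rat serum (1:1). Doses were 2 μCi of [125I]iodonorhexestrol (≤15 pmol/dose), or 2 μCi each of [77Br]bromonorhexestrol (≤1.25 pmol/dose) and 16α-[125I]iodoestradiol (2 pmol/dose). Rats were killed at 1, 3 or 6 h; blood and tissues were weighed and γ-counted. Thyroid weight assumed 0.005 g/100 g body weight. Mean ± SD.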

[2] = Spleen/blood distribution ratio was determined immature female rats at 3h; method in brief: as §1
[3] = Esophagus/blood distribution ratio was determined in immature female rats at 1 hr with unlabeled estradiol
Method in brief: (§2)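 Immature (25-day, ca. 50 g) Sprague-Dawley female rats received an iv injection (jugular or tail vein) of HPLC-purified tracer in ethanol plus 0.9% NaCl/rat serum 1:1. Doses were 2 μCi [125I]iodo tracer (≤15 pmol), or 2 μCi [77Br]bromo tracer (≤1.25 pmol) with 2 μCi 16α-[125I]iodoestradiol. Animals were killed at 1 h; blood and tissues were weighed and γ-counted. Blocking: coinjected unlabeled estradiol, 9 μg (iodo) or 18 μg (bromo). Mean ± SD.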

[4] = Esophagus/blood distribution ratio was determined in immature female rats at 3h
Method in brief: (§3)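 Dual-label study in immature 25-day female Sprague-Dawley rats (ca. 50 g). Each received 2 μCi [77Br]bromo tracer (≤1.25 pmol/dose) and 2 μCi 16α-[125I]iodoestradiol (2 pmol/dose) by tail or jugular vein, in ethanol diluted with saline/rat serum 1:1. Rats were killed at 3 or 6 h; blood and 11 tissues were weighed and counted. Five rats per time point; mean ± SD.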

[5] = Esophagus/blood distribution ratio was determined in immature female rats at 6 hr; method in brief: as §3
[6] = Muscle/blood distribution ratio was determined immature female rats at 1 hr with unlabeled estradiol; method in brief: as §2
[7] = Muscle/blood distribution ratio was determined in immature female rats at 1 hr; method in brief: as §2
[8] = Muscle/blood distribution ratio was determined in immature female rats at 3h; method in brief: as §3
[9] = Thyroid/blood distribution ratio was determined in immature female rats at 3h; method in brief: as §1
[10] = Thyroid/blood distribution ratio was determined in immature female rats at 6 hr; method in brief: as §1
[11] = Kidney/blood distribution ratio was determined in immature female rats at 6 hr; method in brief: as §3
[12] = Liver/blood distribution ratio was determined in immature female rats at 1 hr; method in brief: as §2
[13] = Liver/blood distribution ratio was determined in immature female rats at 1 hr with unlabeled estradiol; method in brief: as §2
[14] = Liver/blood distribution ratio was determined in immature female rats at 3h; method in brief: as §3
[15] = Liver/blood distribution ratio was determined in immature female rats at 6 hr; method in brief: as §3
[16] = Lung/blood distribution ratio was determined in immature female rats at 1 hr; method in brief: as §2
[17] = Lung/blood distribution ratio was determined in immature female rats at 3h; method in brief: as §3
[18] = Lung/blood distribution ratio was determined in immature female rats at 6 hr; method in brief: as §3
[19] = Spleen/blood distribution ratio was determined immature female rats at 6 hr; method in brief: as §1
[20] = Spleen/blood distribution ratio was determined in immature female rats at 1 hr with unlabeled estradiol
[21] = Kidney/blood distribution ratio was determined in immature female rats at 1 hr; method in brief: as §2
[22] = Kidney/blood distribution ratio was determined in immature female rats at 1 hr with unlabeled estradiol; method in brief: as §2
[23] = Tissue/blood distribution ratio was measured in immature female rats at 1 hr; method in brief: as §1
[24] = Tissue/blood distribution ratio was measured in immature female rats at 1h, unlabeled estradiol (18 microg) coinjected
Method in brief: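 Immature female rats given iv [77Br]bromonorhexestrol with 16α-[125I]iodoestradiol (2 μCi each) plus 18 μg unlabeled estradiol coinjected; killed at 1 h. Tissue and blood were weighed and counted, and tissue-to-blood radioactivity ratios were computed; 5 animals, mean ± SD.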

[25] = Tissue/blood distribution ratio was measured in immature female rats at 3h; method in brief: as §1
[26] = Tissue/blood distribution ratio was measured in immature female rats at 6 hr; method in brief: as §1
[27] = Thyroid/blood distribution ratio was determined in immature female rats at 1 hr; method in brief: as §1
[28] = Thyroid/blood distribution ratio was determined in immature female rats at 1 hr with unlabeled estradiol
Method in brief: (§4)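 Same iv biodistribution in immature female rats, killed at 1 h, with unlabeled estradiol coinjected to block receptor uptake: 9 μg with [125I]iodonorhexestrol (3 rats), 18 μg with the [77Br]bromonorhexestrol/16α-[125I]iodoestradiol pair (5 rats). Tissue and blood radioactivity were counted as % injected dose/g and tissue-to-blood ratio.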

[29] = Uterus/blood distribution ratio was measured in immature female rats at 1 hr; method in brief: as §1
[30] = Uterus/blood distribution ratio was measured in immature female rats at 3h; method in brief: as §1
[31] = Uterus/blood distribution ratio was measured in immature female rats at 6 hr; method in brief: as §1
[32] = Kidney/blood distribution ratio was determined in immature female rats at 3h; method in brief: as §3
[33] = Muscle/blood distribution ratio was determined in immature female rats at 6 hr; method in brief: as §3
[34] = Uterus/blood distribution of compound was measured in immature female rats at 1 hr with unlabeled estradiol; method in brief: as §4
Rattus norvegicus [35] = species: Rattus norvegicus; test: Percent injected dose per gram Muscle at 1 hr; method in brief: as §2
Rattus norvegicus [36] = species: Rattus norvegicus; test: Percent injected dose per gram Uterus at 3h; method in brief: as §3
Rattus norvegicus [37] = species: Rattus norvegicus; test: Percent injected dose per gram kidney at 6 hr; method in brief: as §3
Rattus norvegicus [38] = species: Rattus norvegicus; test: Percent injected dose per gram spleen at 6 hr; method in brief: as §1
[39] = Lung/blood distribution ratio was determined in immature female rats at 1 hr with unlabeled estradiol; method in brief: as §2
[40] = Esophagus/blood distribution ratio was determined in immature female rats at 1 hr; method in brief: as §2

Compound `C[C@]12CC[C@@H]3c4ccc(O)cc4CC[C@H]3[C@@H]1C[C@@H](I)[C@@H]2O` has a Ratio [1] of 0.46, a Ratio [2] of 0.27 and a Ratio [3] of 0.95. The Ratio [4] was 0.47, the Ratio [5] was 0.76 and the Ratio [6] was 0.5. For the same compound, the Ratio [7] was 0.42, the Ratio [8] was 0.25 and the Ratio [9] was 192.8. The Ratio [10] was 472.6, the Ratio [11] was 3.49 and the Ratio [12] was 3.55. The Ratio [13] was 3.95, the Ratio [14] was 4.76 and the Ratio [15] was 6.28. The Ratio [16] was 0.86, the Ratio [17] was 0.67 and the Ratio [18] was 0.93. The Ratio [19] was 0.35, the Ratio [20] was 0.67 and the Ratio [21] was 2. It also gave a Ratio [22] of 1.4, a Ratio [23] of 1 and a Ratio [24] of 1. For the same compound, the Ratio [25] was 1, the Ratio [26] was 1 and the Ratio [27] was 30.8. The Ratio [28] was 44.5, the Ratio [29] was 9.54 and the Ratio [30] was 7.36. It also gave a Ratio [31] of 9.14, a Ratio [32] of 1.83 and a Ratio [33] of 0.27. It also gave a Ratio [34] of 1.37, an Injected dose (Rattus norvegicus [35]) of 0.53% and an Injected dose (Rattus norvegicus [36]) of 6.83%. The Injected dose (Rattus norvegicus [37]) was 0.4%, the Injected dose (Rattus norvegicus [38]) was 0.08% and the Ratio [39] was 1.08. The Ratio [40] was 0.62.
